Here are results for ten compounds from ChEMBL document CHEMBL1132241, “Novel multidrug resistance reversal agents” (J Med Chem, 1999).

A short description of series [1]: Partition coefficient (logP). Type of series: physicochemical. The conditions noted are these: octanol/water.
Series [2] concerns Mus musculus. The experiment in a line: Percent increase in mean life span relative to treatment with an equivalent dose of vincristine alone at 50 mg/kg in mice with vincristine-resistantmurine leukemia P388/VCR cells. Type of series: functional. In outline:
(§1)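 CDF1 mice were implanted ip with 1 × 10^6 P388/VCR cells. Agent and 0.2 mg/kg vincristine were given simultaneously ip once daily, days 1–7. Mean survival over up to 30 days was compared with vincristine alone at an equivalent dose, giving % increase in life span. Student t-test was applied to mean survival time.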

For series [3], the system named is Mus musculus. The experiment in a line: Percent increase in mean life span in mice infected with leukemia P388/VCR, at 100 mg/Kg dose. Type of series: functional. The gist of the method:
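CDF1 mice were implanted ip with 1 × 10^6 P388/VCR cells (line passaged in DBA/2 ascites). Agent at 100 mg/kg in Cremophor/ethanol/saline was given ip once daily on days 1–7 without vincristine. Survival was followed to 30 days. Result is the % increase in mean life span versus placebo.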

The subject of series [4] is Mus musculus. The experiment in a line: Percent increase in mean life span in mice infected with leukemia P388/VCR, at 50 mg/Kg dose. In kind it is functional. The gist of the method: (§2)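 CDF1 mice (groups of 10–15) were implanted ip with 1 × 10^6 P388/VCR cells. Agent plus 0.2 mg/kg vincristine were given together ip once daily on days 1–7, starting 1 day post-implant, in cremophor/ethanol or propylene glycol/ethanol vehicle. Survival was recorded to 30 days. Result is the % increase in mean life span versus placebo control.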

Series [5] relates to Mus musculus. Kind of series: Percent increase in mean life span when 0.2 mg/kg vincristine was administered ip once daily on days 1-7, in mice infected with leukemia P388/VCR. The conditions noted are these: route intraperitoneal. In kind it is functional. On the set-up: concentration or dose not given beside the values. In outline:
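CDF1 mice bearing ip P388/VCR (1 × 10^6 cells) received 0.2 mg/kg vincristine ip once daily on days 1–7. Mean survival to 30 days was expressed as % increase in life span relative to placebo control.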

The test system of series [6] is Mus musculus. The experiment in a line: Relative tumor growth inhibition against human epidermoid carcinoma KB/8.5 implanted subcutaneously only in mice at 8 mg/kg (DOX). The conditions noted are these: route subcutaneous. Type of series: functional. In outline:
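KB/8.5 cells grown in RPMI 1640 with 5% fetal calf serum plus colchicine (10 ng/mL), which was removed for two passages. 8 × 10^6 cells were then implanted sc in athymic nude mice. At 100-300 mg tumor mass, mice were grouped 5-10/group. Doxorubicin was given as a single iv dose (8 mg/kg). Tumor mass was measured on day 14, and relative growth was compared with saline control.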

The subject of series [7] is Mus musculus. Kind of series: Percent tumor growth inhibition against human epidermoid carcinoma KB/8.5 implanted subcutaneously in mice at 50 mg/kg of compound along with 8 mg/kg (DOX ) was determined. Type of series: functional. The gist of the method: (§3)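 Athymic nude mice bearing sc KB/8.5 tumors (8×10^6 cells, colchicine withdrawn for two passages), grouped at 100–300 mg tumor mass, 5–10 mice/group. Doxorubicin 8 mg/kg given once iv; reversal agent or placebo given sc 2 h before and 2 h after. Tumor mass on day 14 used for relative tumor growth versus doxorubicin alone; Student t-test on log RTG.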

Series [8] in a line: (§4) In vitro concentration at which 50% of human colon carcinoma cells (S1-B1-20) resistant to bisantrene have survived. In kind it is ADME, cell-based, S1B1-20. The conditions noted are these: S1-B1-20 human colon carcinoma cells resistant to bisantrene, read-out: LD50 (the source's name). In outline: (§5)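 S1-B1-20 cells (LS 174 T-derived S1 clone selected in bisantrene over 12–16 weeks), trypsinized, 20 000 cells/well. Test agent alone in DMSO (≤0.1% final), 0.1–80 µM, 3 days at 37 °C, 7% CO2. Survival by sulforhodamine B read at 540 nm versus untreated cells. Two to four measurement sets were made, and the value is the concentration giving 50% survival from a best-fit curve.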

The test system of series [9] is S1B1-20. The experiment in a line: In vitro concentration required to inhibit tumor activity on subclone of human colon carcinoma cells (S1-B1-20) resistant to bisantrene. Type of series: functional, cell-based. The gist of the method:
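S1-B1-20 cells (S1 clone of LS 174 T, selected in bisantrene over 12–16 weeks) plated at 20 000 cells/well with or without 20 μM bisantrene, plus test agent 0.1–80 μM from DMSO stock (final DMSO ≤0.1%). 3 days, 37 °C, 7% CO2. Survival by sulforhodamine B at 540 nm. IC50 from best-fit curve of difference score (survival alone minus survival with bisantrene) at 50; 2–4 sets of measurements.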

For series [10], the system named is Mus musculus. The experiment in a line: Percent increase in mean life span relative to treatment with an equivalent dose of vincristine alone at 6.3 mg/kg in mice with vincristine-resistantmurine leukemia P388/VCR cells. In kind it is functional. In outline: as §1
The test system of series [11] is Mus musculus. The experiment in a line: Percent increase in mean life span in mice infected with leukemia P388/VCR, at 6.3 mg/Kg dose. In kind it is functional. In outline:
as §2

Series [12] relates to Mus musculus. The experiment in a line: Percent increase in mean life span relative to treatment with an equivalent dose of vincristine alone at 12.5 mg/kg in mice with vincristine-resistantmurine leukemia P388/VCR cells. Type of series: functional. The gist of the method: as §1
The subject of series [13] is Mus musculus. The experiment in a line: Percent increase in mean life span in mice infected with leukemia P388/VCR, at 12.5 mg/Kg dose. In kind it is functional. In outline:
as §2

Series [14] has as its system Mus musculus. The experiment in a line: Percent tumor growth inhibition against human epidermoid carcinoma KB/8.5 implanted subcutaneously in mice at 100 mg/kg of compound along with 8 mg/kg (DOX ) was determined. In kind it is functional. In outline: as §3
Series [15] concerns S1B1-20. The description is as §4. Type of series: ADME, cell-based. The conditions noted are these: s1b1-20, read-out: LD50 (the source's name). In outline:
as §5

For series [16], the system named is Mus musculus. Kind of series: Percent tumor growth inhibition against human epidermoid carcinoma KB/8.5 implanted subcutaneously in mice at 200 mg/kg of compound along with 8 mg/kg (DOX ) was determined. In kind it is functional. The gist of the method:
as §3

For series [17], the system named is Mus musculus. Kind of series: Percent increase in mean life span relative to treatment with an equivalent dose of vincristine alone at 25 mg/kg in mice with vincristine-resistantmurine leukemia P388/VCR cells. In kind it is functional. The gist of the method: as §1
Series [18] concerns Mus musculus. The experiment in a line: Percent increase in mean life span in mice infected with leukemia P388/VCR, at 25 mg/Kg dose. Type of series: functional. In outline:
as §2

The structures appear in SMILES notation. pIC50: −log10 of the molar value.

Broadly, the logP is a log measure of how a compound divides between an organic and an aqueous phase. Broadly, the TGI is how far tumour growth fell short of that in controls. What is called pIC50 is the negative decadic logarithm of the IC50, by convention in mol/L. `COc1ccc(C(C#N)(CCCN2CCc3cc(OC)c(OC)cc3C2)Sc2ccc(C)cc2)cc1OC` (stereo unspecified): the logP in series [1] (read-out: logP) is 5.12. The ILS at 50 mg/kg worked out at 15% in the series on Mus musculus [2] and 73% in the series on Mus musculus [4]. Besides, the ILS at 100 mg/kg in the series with Mus musculus [3] is -3%. The ILS in the series with Mus musculus [5] came out at 51%. Moreover, in the series with Mus musculus [6], the Relative tumor growth turned out to be 39. Moreover, the TGI in the series on Mus musculus [7] was determined as 63%. In addition, the CC50 in [8] was 24 µM. Also, the negative-log IC50 (pIC50) in the series with S1B1-20 [9] (Homo sapiens, S1B1-20) is 6.34.
In the case of `COC(=O)C(CCCN1CCc2cc(OC)c(OC)cc2C1)(Sc1ccc(C)cc1)c1ccc(OC)c(OC)c1` (stereo unspecified), in series [1] (read-out: logP), the logP worked out at 5.54. In addition, the results for the ILS at 50 mg/kg in the series on Mus musculus [2] and in the series on Mus musculus [4] were 11% and 25%, respectively. The ILS in the series with Mus musculus [5] amounted to 13%. In addition, the CC50 in series [8] turned out to be 32.8 µM. The compound also showed a negative-log IC50 (pIC50) with S1B1-20 [9] (Homo sapiens, S1B1-20) of 5.83.
As to `COc1ccc(C(C#N)(CCCCCCCCN2CCc3cc(OC)c(OC)cc3C2)Sc2ccc(C)cc2)cc1OC` (stereo unspecified), the lipophilicity (logP) in series [1] (read-out: logP) turned out to be 7.76. For the same compound, the ILS at 6.3 mg/kg in the series with Mus musculus [10] was found to be 8%; with Mus musculus [11], 34%. The ILS in the series with Mus musculus [5] was 24%. In [8], the CC50 stood at 11.6 µM. Besides, the negative logarithm of the IC50 (pIC50) in the series on S1B1-20 [9] (Homo sapiens, S1B1-20) is 6.44.
In the case of `COc1ccc(C(C#N)(CCCCCCN2CCc3cc(OC)c(OC)cc3C2)Sc2ccc(C)cc2)cc1OC` (stereo unspecified), the log partition coefficient (logP) in [1] (read-out: logP) turned out to be 6.71. For the same compound, the ILS at 12.5 mg/kg with Mus musculus [12] is 23%; with Mus musculus [13], 68%. The ILS in the series on Mus musculus [5] came to 37%. Moreover, the CC50 in series [8] worked out at 13.5 µM. Besides, the pIC50 with S1B1-20 [9] (Homo sapiens, S1B1-20) was 6.52.
In the series on Mus musculus [6] (8 mg/kg), `COc1cc2c(cc1OC)CN(CCCCCCC(Sc1ccc(C)cc1)c1ccc(OC)c(OCCn3ccnc3)c1)CC2` (stereo in doubt; 47) displayed a Relative tumor growth of 80. In the series with Mus musculus [14], this compound gave an inhibition of tumour growth (TGI) of 56%. Moreover, the CC50 in the series with S1B1-20 [15] came to 5.64 µM. Also, the negative logarithm of the IC50 (pIC50) in the series on S1B1-20 [9] (s1b1-20) was 6.54.
As for `COc1cc2c(cc1OC)CN(CCCCCC(Sc1ccc(C)cc1)c1ccc3c(c1)OCO3)CC2` (stereo unspecified), the log partition coefficient (logP) in series [1] (read-out: logP) was determined as 7.31. The compound also displayed a Relative tumor growth in the series with Mus musculus [6] of 100. For the same compound, in the series with Mus musculus [16], the TGI came to 39%. For the same compound, in [8], the CC50 stood at 15.9 µM. The compound also gave a pIC50 in the series on S1B1-20 [9] (Homo sapiens, S1B1-20) of 6.30.
Turning to `COc1ccc(C(C#N)(CCCCCCCCCCCN2CCc3cc(OC)c(OC)cc3C2)Sc2ccc(C)cc2)cc1OC` (stereo unspecified), the logP in [1] is recorded as 9.35. Also, the figures for the ILS at 25 mg/kg in the series with Mus musculus [17] and in the series with Mus musculus [18] were 14% and 42%, respectively. Further, the ILS in the series on Mus musculus [5] came to 24%. In the series with Mus musculus [6], this compound came in with a Relative tumor growth of 39. Besides, in the series with Mus musculus [7], the TGI stood at 61%. The CC50 in series [8] was 10.8 µM. This compound also showed a negative logarithm of the IC50 (pIC50) in the series on S1B1-20 [9] (Homo sapiens, S1B1-20) of 5.76.
As for `COc1ccc(C(C#N)(CCCCCN2CCc3cc(OC)c(OC)cc3C2)Sc2ccc(C)cc2)cc1OC` (stereo unspecified), the log partition coefficient (logP) in series [1] (read-out: logP) came out at 6.18. Further, the ILS at 12.5 mg/kg with Mus musculus [12] is 33%; in the series with Mus musculus [13], 83%. The ILS at 100 mg/kg with Mus musculus [3] is -4%. For the same compound, in the series on Mus musculus [5], the ILS was found to be 37%. Also, the Relative tumor growth with Mus musculus [6] was found to be 69. The compound further came in with a TGI in the series with Mus musculus [7] of 59%. Moreover, in [8], the CC50 is 13.6 µM. Further, in the series on S1B1-20 [9] (Homo sapiens, S1B1-20), the negative-log IC50 (pIC50) was 6.43.
For the compound `COc1ccc(C(C#N)(CCCCCN2Cc3cc(OC)c(OC)cc3C2)SC2CCCCC2)cc1OC` (stereo in doubt; 28c), the CC50 with S1B1-20 [15] was found to be 15 µM. In addition, the negative logarithm of the IC50 (pIC50) with S1B1-20 [9] (s1b1-20) is 6.46.
As to `COc1ccc(C(C#N)(CCN2CCc3cc(OC)c(OC)cc3C2)Sc2ccc(C)cc2)cc1OC` (stereo unspecified), the logP in [1] (read-out: logP) is 4.59. The values for the ILS at 12.5 mg/kg in the series with Mus musculus [12] and with Mus musculus [13] were 13% and 89%, respectively. For the same compound, the ILS in the series with Mus musculus [5] was determined as 67%. In addition, in series [8], the CC50 came out at 33.7 µM. The negative logarithm of the IC50 (pIC50) with S1B1-20 [9] (Homo sapiens, S1B1-20) is 5.64.
